Data from ChEMBL document CHEMBL1154718, “Carbamate analogues of fumagillin as potent, targeted inhibitors of methionine aminopeptidase-2” (J Med Chem, 2009).

system: HUVEC; assay: Antiproliferative activity against HUVEC after 72 hrs by MTT assay; type: cell-based; settings: Homo sapiens
In short: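 HUVEC (passage 3-5) grown in endothelial growth medium at 37 C; 2000 cells/well seeded in triplicate. After attachment, fresh medium with compound for 72 h. MTT 0.25 mg/mL added for 2 h at 37 C, formazan dissolved in isopropanol, absorbance read at 570 nm. Value is concentration giving 50% growth inhibition.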

SMILES | IC50 [nM]
COC(=O)[C@@H](NC(=O)O[C@@H]1CC[C@]2(CO2)[C@H]([C@@]2(C)O[C@@H]2CC=C(C)C)[C@@H]1OC)C(C)C | 0.018
CO[C@H]1[C@@H]([C@@]2(C)O[C@@H]2CC=C(C)C)[C@]2(CC[C@H]1OC(=O)N[C@@H](C(=O)NCCC1CCCN1C)C(C)C)CO2 (stereo partly specified) | 0.6
CO[C@H]1[C@@H]([C@@]2(C)O[C@@H]2CC=C(C)C)[C@]2(CC[C@H]1OC(=O)NC(=O)CCl)CO2 | 0.25
CO[C@H]1[C@@H]([C@@]2(C)O[C@@H]2CC=C(C)C)[C@]2(CC[C@H]1OC(=O)N[C@@H](C(=O)NN1CCOCC1)C(C)C)CO2 | 1.7
CO[C@H]1[C@@H]([C@@]2(C)O[C@@H]2CC=C(C)C)[C@]2(CC[C@H]1OC(=O)N[C@@H](C(N)=O)C(C)C)CO2 | 0.095
CO[C@H]1[C@@H]([C@@]2(C)O[C@@H]2CC=C(C)C)[C@]2(CC[C@H]1OC(=O)N[C@@H](C(=O)NCCN1CCCC1)C(C)C)CO2 | 0.6
CO[C@H]1C([C@@]2(C)O[C@@H]2CC=C(C)C)[C@]2(CC[C@H]1OC(=O)NCCC[N+](C)(C)C)CO2 (single isomer, unassigned) | > 100
CO[C@H]1C([C@@]2(C)O[C@@H]2CC=C(C)C)[C@]2(CC[C@H]1OC(=O)NC(C)(C)C)CO2 (single isomer, unassigned) | 1.1
CO[C@H]1C([C@@]2(C)O[C@@H]2CC=C(C)C)[C@]2(CC[C@H]1OC(=O)N[C@@H](C(=O)Nc1cccc(C(=O)O)c1)C(C)C)CO2 (single isomer, unassigned) | 15
CO[C@H]1C([C@@]2(C)O[C@@H]2CC=C(C)C)[C@]2(CC[C@H]1OC(=O)NCc1ccc(C(=O)O)cc1)CO2 (single isomer, unassigned) | 0.7
CO[C@H]1C([C@@]2(C)O[C@@H]2CC=C(C)C)[C@]2(CC[C@H]1OC(=O)NC(C)(C)C(N)=O)CO2 (single isomer, unassigned) | 1.7
CO[C@H]1C([C@@]2(C)O[C@@H]2CC=C(C)C)[C@]2(CC[C@H]1OC(=O)NC1(C(N)=O)CCCC1)CO2 (single isomer, unassigned) | 0.7
CO[C@H]1C([C@@]2(C)O[C@@H]2CC=C(C)C)[C@]2(CC[C@H]1OC(=O)NN1CCOCC1)CO2 (single isomer, unassigned) | 0.7
CO[C@H]1C([C@@]2(C)O[C@@H]2CC=C(C)C)[C@]2(CC[C@H]1OC(=O)NCCC1CCC[N+]1(C)C)CO2 (single isomer, unassigned) | > 100
COC(=O)[C@H](NC(=O)O[C@@H]1CC[C@]2(CO2)C([C@@]2(C)O[C@@H]2CC=C(C)C)[C@@H]1OC)c1ccccc1 (single isomer, unassigned) | 0.036
CO[C@H]1C([C@@]2(C)O[C@@H]2CC=C(C)C)[C@]2(CC[C@H]1OC(=O)NCCN1CCCC1)CO2 (single isomer, unassigned) | 0.1
CO[C@H]1C([C@@]2(C)O[C@@H]2CC=C(C)C)[C@]2(CC[C@H]1OC(=O)NC(C)C)CO2 (single isomer, unassigned) | 0.06
COC(=O)[C@H](NC(=O)O[C@@H]1CC[C@]2(CO2)C([C@@]2(C)O[C@@H]2CC=C(C)C)[C@@H]1OC)C(C)C (single isomer, unassigned) | 0.04
CO[C@H]1C([C@@]2(C)O[C@@H]2CC=C(C)C)[C@]2(CC[C@H]1OC(=O)NCCC1CCCN1C)CO2 (single isomer, unassigned) | 0.2
COC(=O)[C@@H](CC(C)C)NC(=O)O[C@@H]1CC[C@]2(CO2)C([C@@]2(C)O[C@@H]2CC=C(C)C)[C@@H]1OC (single isomer, unassigned) | 0.038
CO[C@H]1C([C@@]2(C)O[C@@H]2CC=C(C)C)[C@]2(CC[C@H]1OC(=O)N1CCC(C(=O)O)CC1)CO2 (single isomer, unassigned) | 1.3

system: not listed separately; assay: Antiproliferative activity against BAEC; type: functional, cell-based; settings: Bos taurus

SMILES | IC50 [nM]
COC(=O)[C@@H](NC(=O)O[C@@H]1CC[C@]2(CO2)[C@H]([C@@]2(C)O[C@@H]2CC=C(C)C)[C@@H]1OC)C(C)C | 0.017
CO[C@H]1[C@@H]([C@@]2(C)O[C@@H]2CC=C(C)C)[C@]2(CC[C@H]1OC(=O)N[C@@H](C(N)=O)C(C)C)CO2 | 0.046
COC(=O)[C@H](NC(=O)O[C@@H]1CC[C@]2(CO2)C([C@@]2(C)O[C@@H]2CC=C(C)C)[C@@H]1OC)c1ccccc1 (single isomer, unassigned) | 0.035
COC(=O)[C@H](NC(=O)O[C@@H]1CC[C@]2(CO2)C([C@@]2(C)O[C@@H]2CC=C(C)C)[C@@H]1OC)C(C)C (single isomer, unassigned) | 0.048
COC(=O)[C@@H](CC(C)C)NC(=O)O[C@@H]1CC[C@]2(CO2)C([C@@]2(C)O[C@@H]2CC=C(C)C)[C@@H]1OC (single isomer, unassigned) | 0.118

target: Methionine aminopeptidase 2 (Homo sapiens) (UniProt P50579); assay: Inhibition of MetAP2 assessed as remaining enzyme activity at 200 nM after 8 hrs relative to untreated control; settings: not given
Sequence (P50579 2-478 limits assumed): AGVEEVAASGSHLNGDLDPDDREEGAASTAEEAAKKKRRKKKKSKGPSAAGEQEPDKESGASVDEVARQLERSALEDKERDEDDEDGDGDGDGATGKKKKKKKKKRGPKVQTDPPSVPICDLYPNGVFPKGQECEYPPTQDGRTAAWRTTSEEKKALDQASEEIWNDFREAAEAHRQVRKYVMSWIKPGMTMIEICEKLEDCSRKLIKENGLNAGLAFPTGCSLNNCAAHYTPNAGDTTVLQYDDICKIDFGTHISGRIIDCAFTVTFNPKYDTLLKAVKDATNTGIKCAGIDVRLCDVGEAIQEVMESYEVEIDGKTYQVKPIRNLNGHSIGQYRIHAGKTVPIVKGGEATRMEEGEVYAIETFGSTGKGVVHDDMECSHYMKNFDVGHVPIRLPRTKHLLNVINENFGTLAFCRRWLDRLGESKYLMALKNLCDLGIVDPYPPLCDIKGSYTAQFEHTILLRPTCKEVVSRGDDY
In short: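 MetAP2 at 20 nM final was incubated with compound at 200 nM final in 1% glycerol, 20 mM HEPES, 100 mM KCl, 0.1 mM CoSO4. Triplicate samples were taken at 1, 2, 4 and 8 h, and residual activity was read with Met-AMC substrate. Result is percent activity remaining at 8 h.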

SMILES | Activity [%]
CO[C@H]1[C@@H]([C@@]2(C)O[C@@H]2CC=C(C)C)[C@]2(CC[C@H]1OC(=O)N[C@@H](C(=O)NCCC1CCCN1C)C(C)C)CO2 (stereo partly specified) | 4.5
CO[C@H]1[C@@H]([C@@]2(C)O[C@@H]2CC=C(C)C)[C@]2(CC[C@H]1OC(=O)NC(=O)CCl)CO2 | 4
CO[C@H]1[C@@H]([C@@]2(C)O[C@@H]2CC=C(C)C)[C@]2(CC[C@H]1OC(=O)N[C@@H](C(=O)NN1CCOCC1)C(C)C)CO2 | 5.2
CO[C@H]1[C@@H]([C@@]2(C)O[C@@H]2CC=C(C)C)[C@]2(CC[C@H]1OC(=O)N[C@@H](C(N)=O)C(C)C)CO2 | 2.8
CO[C@H]1[C@@H]([C@@]2(C)O[C@@H]2CC=C(C)C)[C@]2(CC[C@H]1OC(=O)N[C@@H](C(=O)NCCN1CCCC1)C(C)C)CO2 | 2.6
CO[C@H]1C([C@@]2(C)O[C@@H]2CC=C(C)C)[C@]2(CC[C@H]1OC(=O)NCCC[N+](C)(C)C)CO2 (single isomer, unassigned) | 5.4
CO[C@H]1C([C@@]2(C)O[C@@H]2CC=C(C)C)[C@]2(CC[C@H]1OC(=O)N[C@@H](C(=O)Nc1cccc(C(=O)O)c1)C(C)C)CO2 (single isomer, unassigned) | 4.3
CO[C@H]1C([C@@]2(C)O[C@@H]2CC=C(C)C)[C@]2(CC[C@H]1OC(=O)NCc1ccc(C(=O)O)cc1)CO2 (single isomer, unassigned) | 3.5
CO[C@H]1C([C@@]2(C)O[C@@H]2CC=C(C)C)[C@]2(CC[C@H]1OC(=O)NC(C)(C)C(N)=O)CO2 (single isomer, unassigned) | 24
CO[C@H]1C([C@@]2(C)O[C@@H]2CC=C(C)C)[C@]2(CC[C@H]1OC(=O)NC1(C(N)=O)CCCC1)CO2 (single isomer, unassigned) | 13
CO[C@H]1C([C@@]2(C)O[C@@H]2CC=C(C)C)[C@]2(CC[C@H]1OC(=O)NN1CCOCC1)CO2 (single isomer, unassigned) | 5.7
CO[C@H]1C([C@@]2(C)O[C@@H]2CC=C(C)C)[C@]2(CC[C@H]1OC(=O)NCCC1CCC[N+]1(C)C)CO2 (single isomer, unassigned) | 6.3
CO[C@H]1C([C@@]2(C)O[C@@H]2CC=C(C)C)[C@]2(CC[C@H]1OC(=O)NCCN1CCCC1)CO2 (single isomer, unassigned) | 3.5
CO[C@H]1C([C@@]2(C)O[C@@H]2CC=C(C)C)[C@]2(CC[C@H]1OC(=O)NC(C)C)CO2 (single isomer, unassigned) | 3
CO[C@H]1C([C@@]2(C)O[C@@H]2CC=C(C)C)[C@]2(CC[C@H]1OC(=O)NCCC1CCCN1C)CO2 (single isomer, unassigned) | 5.4
CO[C@H]1C([C@@]2(C)O[C@@H]2CC=C(C)C)[C@]2(CC[C@H]1OC(=O)N1CCC(C(=O)O)CC1)CO2 (single isomer, unassigned) | 8.3

system: Rattus norvegicus; assay: CNS toxicity in rat assessed as incidence of seizures at 6 mg/kg, iv qd for 14 days; settings: in vivo, 336 h

SMILES | Activity
CO[C@H]1[C@@H]([C@@]2(C)O[C@@H]2CC=C(C)C)[C@]2(CC[C@H]1OC(=O)N[C@@H](C(N)=O)C(C)C)CO2 | Non-toxic
COC(=O)[C@@H](CC(C)C)NC(=O)O[C@@H]1CC[C@]2(CO2)C([C@@]2(C)O[C@@H]2CC=C(C)C)[C@@H]1OC (single isomer, unassigned) | Toxic

system: Rattus norvegicus; assay: CNS toxicity in rat assessed as incidence of seizures at 60 mg/kg, iv qd for 14 days; settings: in vivo, 336 h

SMILES | Activity
CO[C@H]1[C@@H]([C@@]2(C)O[C@@H]2CC=C(C)C)[C@]2(CC[C@H]1OC(=O)N[C@@H](C(N)=O)C(C)C)CO2 | Non-toxic
COC(=O)[C@@H](CC(C)C)NC(=O)O[C@@H]1CC[C@]2(CO2)C([C@@]2(C)O[C@@H]2CC=C(C)C)[C@@H]1OC (single isomer, unassigned) | Toxic
